The record followed here is ChEMBL document CHEMBL4304739, “Discovery of 3-(Indol-5-yl)-indazole Derivatives as Novel Myeloid Differentiation Protein 2/Toll-like Receptor 4 Antagonists for Treatment of Acute Lung Injury” (J Med Chem, 2019).

The target of assay [1] is Myeloid differentiation primary response protein MyD88 (Homo sapiens) (UniProt Q99836). The experiment in a line: Binding affinity to recombinant MyD88 (unknown origin) by surface plasmon resonance analysis. For orientation: Surface plasmon resonance follows binding to a sensor surface in real time, without labels.
Assay [2] has as its system Mus musculus. The experiment in a line: Antiinflammatory activity in LPS-induced C57BL/6 mouse model of acute lung injury assessed as suppression of neutrophil lung infiltration by measuring reduction in MPO activity at 5 to 10 mg/kg, iv pretreated for 15 mins followed by LPS stimulation and measured after 6 hrs. Format: functional, organism-based. The method in brief:
(§1)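 Male C57BL/6 mice (18−22 g; n=8 per group). Compound in 0.1% CMC-Na given by tail vein injection 15 min before intraperitoneal LPS (20 mg/kg); controls received saline. Mice were sacrificed 6 h after LPS, and serum and lung tissue were collected.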

The test system of assay [3] is Mus musculus. In words: Antiinflammatory activity in LPS-induced C57BL/6 mouse model of acute lung injury assessed as reduction in F4/80 positive macrophage at 5 to 10 mg/kg, iv pretreated for 15 mins followed by LPS stimulation and measured after 6 hrs by ABC/hematoxylin staining-based immunohistochemistry analysis. Format: functional, organism-based. The method in brief: as §1

Assay [4] concerns Mus musculus. The experiment in a line: Antiinflammatory activity in LPS-induced C57BL/6 mouse model of acute lung injury assessed as reduction in TNFalpha mRNA level at 10 mg/kg, iv pretreated for 15 mins followed by LPS stimulation and measured after 6 hrs by SYBR green staining-based qRT-PCR analysis. Format: functional, organism-based. The essentials: (§2)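 Total lung RNA extracted, with DNase I removal of residual DNA. Quantitative PCR with mouse gene primers; each gene normalized to β-actin. C57BL/6 mice given compound iv 15 min before intraperitoneal LPS (20 mg/kg) and killed at 6 h.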
Background: Real-time PCR tracks product formation cycle by cycle.

The subject of assay [5] is Mus musculus. In words: Antiinflammatory activity in LPS-induced C57BL/6 mouse model of acute lung injury assessed as reduction in COX2 mRNA level at 10 mg/kg, iv pretreated for 15 mins followed by LPS stimulation and measured after 6 hrs by SYBR green staining-based qRT-PCR analysis. It counts as functional, organism-based. The essentials: as §2
In assay [6] the target is Aurora kinase A (Homo sapiens) (UniProt O14965). In words: Inhibition of wild-type human partial length AURKA (E122 to K401 residues) expressed in mammalian expression system at 1 uM by Kinomescan method. The essentials: (§3)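 Binding-competition screen on the KINOMEscan platform, run by the provider, with the test compound at 1 μM. Readout is percent of control: (test signal − positive control signal)/(negative control signal − positive control signal) × 100. The DMSO negative control is set as 100% Ctrl and a control compound as 0% Ctrl. Lower values mean stronger hits.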

Assay [7] deals with Aurora kinase B (Homo sapiens) (UniProt Q96GD4). The experiment in a line: Inhibition of wild-type human partial length AURKB (D25 to A303 residues) expressed in mammalian expression system at 1 uM by Kinomescan method. The essentials: as §3
For assay [8], the target named is Serine/threonine-protein kinase B-raf (Homo sapiens) (UniProt P15056). In words: Inhibition of wild-type human partial length BRAF (S429 to E741 residues) expressed in mammalian expression system at 1 uM by Kinomescan method. The essentials:
as §3

Assay [9] has as its target Casein kinase I isoform delta (Homo sapiens) (UniProt P48730). In words: Inhibition of wild-type human full length CSNK1D (M1 to K409 residues) expressed in bacterial expression system at 1 uM by Kinomescan method. The essentials: (§4)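 KINOMEscan competition binding screen at 1 μM compound. Results reported as % of control = (test − positive control)/(DMSO negative control − positive control) × 100, where lower values mean stronger hits.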

In assay [10] the target is Receptor-type tyrosine-protein kinase FLT3 (Homo sapiens) (UniProt P36888). In words: Inhibition of wild-type human partial length FLT3 (V592 to Y969 residues) expressed in bacterial expression system at 1 uM by Kinomescan method. The essentials: as §3
Assay [11] deals with Tyrosine-protein kinase JAK3 (Homo sapiens) (UniProt P52333). In words: Inhibition of wild-type human partial length JAK3 JH1 catalytic domain (I781 to S1124 residues) expressed in mammalian expression system at 1 uM by Kinomescan method. The method in brief: as §3
For assay [12], the target named is Mitogen-activated protein kinase 10 (Homo sapiens) (UniProt P53779). In words: Inhibition of wild-type human partial length JNK3 (V28 to Q422 residues) expressed in mammalian expression system at 1 uM by Kinomescan method. The method in brief:
as §3

The target of assay [13] is Serine/threonine-protein kinase STK11 (Homo sapiens) (UniProt Q15831). The experiment in a line: Inhibition of wild-type human full length LKB1 (M1 to Q433 residues) expressed in bacterial expression system at 1 uM by Kinomescan method. The essentials:
as §4

The target of assay [14] is Mitogen-activated protein kinase kinase kinase 4 (Homo sapiens) (UniProt Q9Y6R4). In words: Inhibition of wild-type human partial length MAP3K4 (G1319 to E1608 residues) expressed in bacterial expression system at 1 uM by Kinomescan method. The essentials:
as §3

Assay [15] has as its target Dual specificity mitogen-activated protein kinase kinase 1 (Homo sapiens) (UniProt Q02750). In words: Inhibition of wild-type human full length MEK1 (M1 to V393 residues) expressed in mammalian expression system at 1 uM by Kinomescan method. The essentials: as §4
Assay [16] has as its target Mitogen-activated protein kinase 11 (Homo sapiens) (UniProt Q15759). The experiment in a line: Inhibition of wild-type human full length p38-beta (M1 to Q364 residues) expressed in bacterial expression system at 1 uM by Kinomescan method. The method in brief:
as §4

Assay [17] addresses Platelet-derived growth factor receptor beta (Homo sapiens) (UniProt P09619). The experiment in a line: Inhibition of wild-type human partial length PDGFRB (V582 to Y1009 residues) expressed in bacterial expression system at 1 uM by Kinomescan method. The essentials:
as §3

Assay [18] deals with Serine/threonine-protein kinase pim-3 (Homo sapiens) (UniProt Q86V86). The experiment in a line: Inhibition of wild-type human partial length PIM3 (G16 to A317 residues) expressed in bacterial expression system at 1 uM by Kinomescan method. The method in brief: as §3
For assay [19], the target named is Rho-associated protein kinase 2 (Homo sapiens) (UniProt O75116). The experiment in a line: Inhibition of wild-type human partial length ROCK2 (M1 to T431 residues) expressed in mammalian expression system at 1 uM by Kinomescan method. The method in brief: as §3
Assay [20] has as its target TGF-beta receptor type-1 (Homo sapiens) (UniProt P36897). In words: Inhibition of wild-type human partial length TGFBR1 (D179 to M503 residues) expressed in bacterial expression system at 1 uM by Kinomescan method. The essentials:
(§5)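 Single-concentration screen at 1 μM on the KINOMEscan panel (98 kinases), run by the platform provider. Results are given as percent of control: % Ctrl = [(test signal − positive control signal)/(negative control signal − positive control signal)] × 100. DMSO serves as negative control (100% Ctrl) and a control compound as positive control (0% Ctrl). Lower values mean stronger binding hits.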

In assay [21] the target is Angiopoietin-1 receptor (Homo sapiens) (UniProt Q02763). In words: Inhibition of wild-type human partial length TIE2 (N804 to T1112 residues) expressed in bacterial expression system at 1 uM by Kinomescan method. The essentials: as §5
The target in assay [22] is Serine/threonine-protein kinase ULK2 (Homo sapiens) (UniProt Q8IYT8). The experiment in a line: Inhibition of wild-type human partial length ULK2 (M1 to S301 residues) expressed in mammalian expression system at 1 uM by Kinomescan method. The essentials:
as §5

Active and inactive are the calls of the source. The calls are words filed in the database; no cut-off is given here.

Sequence of Angiopoietin-1 receptor (Homo sapiens) (Q02763 whole entry, the tested form may be a part): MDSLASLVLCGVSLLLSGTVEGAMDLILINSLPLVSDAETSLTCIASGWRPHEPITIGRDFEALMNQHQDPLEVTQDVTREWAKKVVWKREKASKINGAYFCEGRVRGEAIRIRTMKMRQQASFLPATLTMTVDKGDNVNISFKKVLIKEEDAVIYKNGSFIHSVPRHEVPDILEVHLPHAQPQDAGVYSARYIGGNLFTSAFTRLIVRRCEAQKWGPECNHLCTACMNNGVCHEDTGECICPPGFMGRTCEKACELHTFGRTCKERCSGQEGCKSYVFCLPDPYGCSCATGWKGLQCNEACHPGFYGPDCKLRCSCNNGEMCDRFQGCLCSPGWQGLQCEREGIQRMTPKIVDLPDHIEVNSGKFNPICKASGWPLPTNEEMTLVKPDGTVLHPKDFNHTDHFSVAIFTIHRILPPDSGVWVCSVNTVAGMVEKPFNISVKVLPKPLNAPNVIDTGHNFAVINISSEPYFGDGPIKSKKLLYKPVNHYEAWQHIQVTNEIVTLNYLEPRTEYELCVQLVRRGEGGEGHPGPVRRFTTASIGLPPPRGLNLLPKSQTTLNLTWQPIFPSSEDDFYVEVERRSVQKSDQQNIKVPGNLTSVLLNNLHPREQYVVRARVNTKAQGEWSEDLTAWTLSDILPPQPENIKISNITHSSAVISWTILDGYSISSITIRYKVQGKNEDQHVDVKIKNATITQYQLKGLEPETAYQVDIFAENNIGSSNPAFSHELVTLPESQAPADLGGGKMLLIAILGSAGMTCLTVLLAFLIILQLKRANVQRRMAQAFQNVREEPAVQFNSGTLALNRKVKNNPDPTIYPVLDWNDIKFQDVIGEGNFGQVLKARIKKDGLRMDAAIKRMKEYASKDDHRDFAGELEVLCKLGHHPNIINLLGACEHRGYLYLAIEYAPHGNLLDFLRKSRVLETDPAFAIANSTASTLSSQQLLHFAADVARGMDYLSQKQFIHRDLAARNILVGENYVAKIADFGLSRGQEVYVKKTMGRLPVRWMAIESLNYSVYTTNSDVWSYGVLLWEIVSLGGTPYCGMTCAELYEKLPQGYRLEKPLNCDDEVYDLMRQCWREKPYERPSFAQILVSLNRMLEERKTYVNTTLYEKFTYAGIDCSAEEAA
Sequence of Mitogen-activated protein kinase kinase kinase 4 (Homo sapiens) (Q9Y6R4 whole entry, the tested form may be a part): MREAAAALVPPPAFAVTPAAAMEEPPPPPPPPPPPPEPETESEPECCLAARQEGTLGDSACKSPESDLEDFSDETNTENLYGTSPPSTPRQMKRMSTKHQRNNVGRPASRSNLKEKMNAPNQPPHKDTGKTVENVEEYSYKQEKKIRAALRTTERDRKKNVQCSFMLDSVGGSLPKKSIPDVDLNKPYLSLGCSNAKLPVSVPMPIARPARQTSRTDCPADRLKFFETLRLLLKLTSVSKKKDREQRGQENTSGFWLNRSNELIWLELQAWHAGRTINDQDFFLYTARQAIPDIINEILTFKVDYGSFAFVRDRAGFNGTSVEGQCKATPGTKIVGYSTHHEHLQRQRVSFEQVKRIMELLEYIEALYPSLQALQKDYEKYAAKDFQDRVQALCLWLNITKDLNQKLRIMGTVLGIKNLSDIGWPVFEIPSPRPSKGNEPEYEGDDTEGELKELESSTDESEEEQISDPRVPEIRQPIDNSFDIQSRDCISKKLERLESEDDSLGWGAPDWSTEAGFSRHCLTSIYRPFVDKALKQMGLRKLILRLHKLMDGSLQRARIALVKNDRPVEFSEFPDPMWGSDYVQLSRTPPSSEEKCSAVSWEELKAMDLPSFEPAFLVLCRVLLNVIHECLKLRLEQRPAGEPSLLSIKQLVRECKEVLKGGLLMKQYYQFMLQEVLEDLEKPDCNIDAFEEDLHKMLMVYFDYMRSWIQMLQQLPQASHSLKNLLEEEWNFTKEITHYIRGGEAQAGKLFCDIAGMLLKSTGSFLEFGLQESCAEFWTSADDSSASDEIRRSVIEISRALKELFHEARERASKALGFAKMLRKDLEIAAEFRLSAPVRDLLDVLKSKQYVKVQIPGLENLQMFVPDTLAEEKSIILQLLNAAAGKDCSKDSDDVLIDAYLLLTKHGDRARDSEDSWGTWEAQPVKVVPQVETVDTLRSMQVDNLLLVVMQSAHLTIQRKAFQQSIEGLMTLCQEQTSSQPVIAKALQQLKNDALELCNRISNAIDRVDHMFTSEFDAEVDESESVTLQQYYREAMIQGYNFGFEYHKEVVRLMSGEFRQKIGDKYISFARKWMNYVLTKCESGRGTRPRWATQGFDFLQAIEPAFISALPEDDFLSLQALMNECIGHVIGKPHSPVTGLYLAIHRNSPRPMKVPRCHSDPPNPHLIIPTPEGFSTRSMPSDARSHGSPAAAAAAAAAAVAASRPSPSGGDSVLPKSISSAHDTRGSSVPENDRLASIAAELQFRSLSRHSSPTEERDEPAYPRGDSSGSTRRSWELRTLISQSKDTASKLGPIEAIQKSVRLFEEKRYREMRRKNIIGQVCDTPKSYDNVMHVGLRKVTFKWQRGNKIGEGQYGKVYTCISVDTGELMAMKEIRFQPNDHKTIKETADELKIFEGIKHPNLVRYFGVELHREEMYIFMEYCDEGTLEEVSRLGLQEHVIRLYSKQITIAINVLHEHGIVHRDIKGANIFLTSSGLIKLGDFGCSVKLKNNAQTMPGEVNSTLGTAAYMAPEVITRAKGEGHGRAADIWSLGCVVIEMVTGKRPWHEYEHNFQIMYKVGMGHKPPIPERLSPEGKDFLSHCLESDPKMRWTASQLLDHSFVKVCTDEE
Sequence of Serine/threonine-protein kinase ULK2 (Homo sapiens) (Q8IYT8 whole entry, the tested form may be a part): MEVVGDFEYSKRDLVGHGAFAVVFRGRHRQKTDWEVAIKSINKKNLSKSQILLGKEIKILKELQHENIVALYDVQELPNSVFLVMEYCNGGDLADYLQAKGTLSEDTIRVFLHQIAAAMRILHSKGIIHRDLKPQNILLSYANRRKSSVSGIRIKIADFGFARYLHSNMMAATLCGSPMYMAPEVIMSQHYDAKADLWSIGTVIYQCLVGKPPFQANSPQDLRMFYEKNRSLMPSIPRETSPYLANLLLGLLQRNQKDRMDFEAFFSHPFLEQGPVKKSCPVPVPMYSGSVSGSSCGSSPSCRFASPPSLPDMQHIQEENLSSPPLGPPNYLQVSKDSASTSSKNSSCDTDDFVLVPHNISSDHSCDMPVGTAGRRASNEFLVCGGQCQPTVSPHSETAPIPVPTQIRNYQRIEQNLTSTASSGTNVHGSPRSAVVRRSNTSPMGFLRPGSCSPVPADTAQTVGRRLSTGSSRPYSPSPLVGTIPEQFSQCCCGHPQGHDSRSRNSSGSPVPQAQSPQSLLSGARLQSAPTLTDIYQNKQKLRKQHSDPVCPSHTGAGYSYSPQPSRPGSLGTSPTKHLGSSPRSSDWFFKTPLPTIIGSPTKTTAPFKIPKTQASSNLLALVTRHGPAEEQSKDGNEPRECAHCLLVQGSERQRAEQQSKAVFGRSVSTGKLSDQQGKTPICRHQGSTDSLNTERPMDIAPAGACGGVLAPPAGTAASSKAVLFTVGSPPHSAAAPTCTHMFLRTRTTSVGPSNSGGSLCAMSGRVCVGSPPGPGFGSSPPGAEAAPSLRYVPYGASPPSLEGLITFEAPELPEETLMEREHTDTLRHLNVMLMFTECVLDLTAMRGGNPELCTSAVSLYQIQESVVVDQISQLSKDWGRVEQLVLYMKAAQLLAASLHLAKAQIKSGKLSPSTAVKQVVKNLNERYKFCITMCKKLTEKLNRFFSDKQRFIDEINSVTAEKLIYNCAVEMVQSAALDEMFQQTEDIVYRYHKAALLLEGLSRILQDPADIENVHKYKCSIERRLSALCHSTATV
Sequence of Rho-associated protein kinase 2 (Homo sapiens) (O75116 whole entry, looked up, the tested form may be a part): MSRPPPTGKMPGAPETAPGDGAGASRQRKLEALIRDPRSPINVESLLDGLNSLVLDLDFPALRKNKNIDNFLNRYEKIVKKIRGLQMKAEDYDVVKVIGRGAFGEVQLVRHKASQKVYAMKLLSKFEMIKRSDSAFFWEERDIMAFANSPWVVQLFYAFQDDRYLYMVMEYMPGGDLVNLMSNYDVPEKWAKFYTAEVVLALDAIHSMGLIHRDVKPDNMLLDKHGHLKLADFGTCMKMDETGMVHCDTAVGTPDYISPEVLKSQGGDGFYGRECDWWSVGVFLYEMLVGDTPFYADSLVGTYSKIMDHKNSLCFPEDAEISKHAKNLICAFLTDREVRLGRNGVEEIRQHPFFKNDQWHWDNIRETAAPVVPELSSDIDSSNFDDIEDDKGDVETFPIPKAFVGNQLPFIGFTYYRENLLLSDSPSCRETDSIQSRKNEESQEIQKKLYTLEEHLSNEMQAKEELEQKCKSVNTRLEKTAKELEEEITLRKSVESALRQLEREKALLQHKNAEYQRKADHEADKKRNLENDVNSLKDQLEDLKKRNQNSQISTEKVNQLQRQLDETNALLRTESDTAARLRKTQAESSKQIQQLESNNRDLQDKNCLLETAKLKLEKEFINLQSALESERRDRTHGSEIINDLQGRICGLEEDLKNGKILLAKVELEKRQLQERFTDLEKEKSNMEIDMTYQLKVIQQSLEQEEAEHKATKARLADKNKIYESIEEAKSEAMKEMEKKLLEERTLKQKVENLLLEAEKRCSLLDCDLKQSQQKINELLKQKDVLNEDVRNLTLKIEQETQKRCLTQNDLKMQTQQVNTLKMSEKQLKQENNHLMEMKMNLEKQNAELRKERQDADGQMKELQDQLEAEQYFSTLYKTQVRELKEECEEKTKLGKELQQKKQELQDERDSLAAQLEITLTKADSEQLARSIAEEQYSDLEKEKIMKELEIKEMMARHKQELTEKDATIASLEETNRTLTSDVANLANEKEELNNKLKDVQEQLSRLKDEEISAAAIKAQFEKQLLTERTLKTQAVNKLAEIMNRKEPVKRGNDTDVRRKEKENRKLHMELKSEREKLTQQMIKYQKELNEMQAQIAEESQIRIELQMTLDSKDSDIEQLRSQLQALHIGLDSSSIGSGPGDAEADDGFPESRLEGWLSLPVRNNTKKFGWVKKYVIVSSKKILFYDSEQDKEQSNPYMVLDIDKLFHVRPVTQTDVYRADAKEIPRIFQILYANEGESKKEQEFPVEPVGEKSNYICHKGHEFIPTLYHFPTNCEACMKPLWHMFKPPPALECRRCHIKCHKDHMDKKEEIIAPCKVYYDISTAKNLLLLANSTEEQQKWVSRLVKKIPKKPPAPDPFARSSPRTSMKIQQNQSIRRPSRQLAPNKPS

With `O=C(Nc1ccc2[nH]nc(-c3ccc4[nH]ccc4c3)c2c1)c1c(Cl)cccc1Cl`, the result in assay [1] was inactive. Moreover, the outcome in the assay with Mus musculus [2], in the assay on Mus musculus [3], in the assay with Mus musculus [4] and in the assay with Mus musculus [5] was Active. In addition, the inhibition result in assay [6], in assay [7], in assay [8], in assay [9], in [10] and in [11] was “inactive” each time. Also, the inhibition entry in assay [12], in assay [13], in [14], in assay [15], in assay [16] and in [17] was “inactive” in each case. In addition, the inhibition entry in [18], in assay [19], in assay [20], in [21] and in assay [22] was “inactive” in each case.
